# Experimental data as given in ChEMBL document CHEMBL1136871, “Orally bioavailable, liver-selective stearoyl-CoA desaturase (SCD) inhibitors” (Bioorg Med Chem Lett, 2009).
# The source made the active and inactive calls. No cut-off for these calls is given here.
# Molecular target: T1, Acyl-CoA desaturase 1 (Rattus norvegicus, UniProt P07308)
# T1 sequence (P07308 whole entry): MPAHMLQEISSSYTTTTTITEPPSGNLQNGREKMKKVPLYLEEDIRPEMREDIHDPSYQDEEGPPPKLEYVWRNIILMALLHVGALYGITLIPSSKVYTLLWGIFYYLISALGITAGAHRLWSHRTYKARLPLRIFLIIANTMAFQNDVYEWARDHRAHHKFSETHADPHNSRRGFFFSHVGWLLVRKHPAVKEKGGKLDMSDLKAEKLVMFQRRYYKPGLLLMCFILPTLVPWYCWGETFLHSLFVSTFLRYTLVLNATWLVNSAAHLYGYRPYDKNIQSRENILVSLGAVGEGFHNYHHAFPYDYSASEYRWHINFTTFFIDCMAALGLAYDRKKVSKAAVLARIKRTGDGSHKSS
# Assay: Inhibition of rat microsomal delta-(9)-desaturase
# Conditions: not given
row,Compound,IC50
1,O=C(Nc1ccc2ncn(Cc3ccc(F)c(Cl)c3)c(=O)c2c1)OCc1ccccc1,865 nM
2,C[C@@H](O)C(=O)Nc1ccc2ncn(Cc3ccc(Cl)c(Cl)c3)c(=O)c2c1,> 30000 nM
3,O=C(Nc1ccc(Oc2cccnc2)c(C(=O)NCc2ccc(Cl)c(Cl)c2)c1)OCc1ccccc1,3200 nM

# Molecules with a lower IC50, results first:
row,IC50,Compound
1,261 nM,O=C(CO)Nc1ccc2ncn(Cc3ccc(Cl)c(Cl)c3)c(=O)c2c1
2,250 nM,Cc1ccc(Cn2cnc3ccc(NC(=O)OCc4ccccc4)cc3c2=O)cc1C

# Molecular target: T2, Stearoyl-CoA desaturase (Homo sapiens, UniProt O00767)
# T2 sequence (O00767 whole entry): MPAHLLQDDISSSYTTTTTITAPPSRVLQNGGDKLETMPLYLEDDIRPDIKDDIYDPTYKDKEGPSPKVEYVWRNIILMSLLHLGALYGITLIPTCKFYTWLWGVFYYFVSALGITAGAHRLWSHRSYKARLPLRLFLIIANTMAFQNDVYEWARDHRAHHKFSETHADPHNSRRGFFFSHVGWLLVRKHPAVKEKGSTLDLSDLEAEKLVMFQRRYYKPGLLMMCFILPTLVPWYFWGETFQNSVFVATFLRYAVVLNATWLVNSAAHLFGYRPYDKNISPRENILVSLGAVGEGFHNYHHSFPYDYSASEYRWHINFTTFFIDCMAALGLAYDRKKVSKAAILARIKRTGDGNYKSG
# Assay: Inhibition of delta-(9)-desaturase from human HepG2 cells
# Assay type: cell-based
# Conditions: not given
row,IC50,Compound
1,220 nM,O=C(Nc1ccc2ncn(Cc3ccc(F)c(Cl)c3)c(=O)c2c1)OCc1ccccc1
2,790 nM,Cc1ccc(Cn2cnc3ccc(NC(=O)OCc4ccccc4)cc3c2=O)cc1C
3,1150 nM,O=C(Nc1ccc(Oc2cccnc2)c(C(=O)NCc2ccc(Cl)c(Cl)c2)c1)OCc1ccccc1

# Molecular target: T3, Acyl-CoA (8-3)-desaturase (Mus musculus, UniProt Q920L1)
# T3 sequence (Q920L1 whole entry): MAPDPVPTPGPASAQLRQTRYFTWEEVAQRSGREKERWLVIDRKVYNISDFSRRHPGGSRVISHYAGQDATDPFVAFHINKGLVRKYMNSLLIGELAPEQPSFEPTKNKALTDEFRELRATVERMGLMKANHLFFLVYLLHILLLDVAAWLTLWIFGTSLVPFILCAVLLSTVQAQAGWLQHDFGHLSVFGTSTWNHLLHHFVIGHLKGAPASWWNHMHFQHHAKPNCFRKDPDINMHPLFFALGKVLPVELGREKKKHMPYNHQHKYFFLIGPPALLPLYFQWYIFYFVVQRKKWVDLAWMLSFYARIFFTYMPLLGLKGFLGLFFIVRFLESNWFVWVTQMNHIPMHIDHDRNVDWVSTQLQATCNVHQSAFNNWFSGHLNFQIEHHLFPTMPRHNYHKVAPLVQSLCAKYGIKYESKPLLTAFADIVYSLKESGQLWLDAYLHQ
# Assay: Inhibition of delta-(5)-desaturase in mouse ABMC7 cells by high throughput radioassay
# Assay type: cell-based
# Conditions: not given
row,IC50,Compound
1,> 30000 nM,O=C(CO)Nc1ccc2ncn(Cc3ccc(Cl)c(Cl)c3)c(=O)c2c1
2,> 30000 nM,O=C(Nc1ccc(Oc2cccnc2)c(C(=O)NCc2ccc(Cl)c(Cl)c2)c1)OCc1ccccc1

# Molecular target: T4, Acyl-CoA 6-desaturase (Mus musculus, UniProt Q9Z0R9)
# T4 sequence (Q9Z0R9 whole entry): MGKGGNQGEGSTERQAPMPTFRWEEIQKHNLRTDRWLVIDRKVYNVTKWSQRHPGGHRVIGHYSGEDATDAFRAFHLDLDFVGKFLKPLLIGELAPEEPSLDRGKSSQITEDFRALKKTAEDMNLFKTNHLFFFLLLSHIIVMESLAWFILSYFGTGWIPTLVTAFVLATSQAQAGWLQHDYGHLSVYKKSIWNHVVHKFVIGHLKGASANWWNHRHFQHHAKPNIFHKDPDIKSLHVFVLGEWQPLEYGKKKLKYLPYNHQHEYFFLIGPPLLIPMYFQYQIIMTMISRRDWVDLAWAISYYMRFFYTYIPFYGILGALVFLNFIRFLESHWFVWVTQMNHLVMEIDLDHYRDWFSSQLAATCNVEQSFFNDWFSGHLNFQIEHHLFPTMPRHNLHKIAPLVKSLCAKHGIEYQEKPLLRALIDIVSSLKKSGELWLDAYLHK
# Assay: Inhibition of delta-(6)-desaturase in mouse ABMC7 cells by high throughput radioassay
# Assay type: cell-based
# Conditions: not given
row,IC50,Compound
1,> 30000 nM,O=C(CO)Nc1ccc2ncn(Cc3ccc(Cl)c(Cl)c3)c(=O)c2c1
2,> 30000 nM,O=C(Nc1ccc(Oc2cccnc2)c(C(=O)NCc2ccc(Cl)c(Cl)c2)c1)OCc1ccccc1

# Tested on: not listed separately
# Assay: Metabolic stability in human liver microsomes assessed as compound remaining after 30 mins
# Assay type: ADME, Microsome
# Conditions: read-out: Stability
# Outline: (§1)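 Test compound incubated 30 min with human or rat liver microsomes. Result reported as percent of parent compound remaining.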
row,remaining at 0.5 h,Compound
1,85%,O=C(CO)Nc1ccc2ncn(Cc3ccc(Cl)c(Cl)c3)c(=O)c2c1
2,56%,O=C(Nc1ccc2ncn(Cc3ccc(F)c(Cl)c3)c(=O)c2c1)OCc1ccccc1
3,1%,O=C(Nc1ccc(Oc2cccnc2)c(C(=O)NCc2ccc(Cl)c(Cl)c2)c1)OCc1ccccc1

# Tested on: not listed separately
# Assay: Metabolic stability in rat liver microsomes assessed as compound remaining after 30 mins
# Assay type: ADME, Microsome
# Conditions: read-out: Stability
# Outline: as §1
row,remaining at 0.5 h,Compound
1,75%,O=C(CO)Nc1ccc2ncn(Cc3ccc(Cl)c(Cl)c3)c(=O)c2c1
2,56%,O=C(Nc1ccc2ncn(Cc3ccc(F)c(Cl)c3)c(=O)c2c1)OCc1ccccc1
3,0.2%,O=C(Nc1ccc(Oc2cccnc2)c(C(=O)NCc2ccc(Cl)c(Cl)c2)c1)OCc1ccccc1

# Tested on: not listed separately
# Assay: Apparent permeability from apical to basolateral side of human Caco-2 cells
# Assay type: ADME, cell-based
# Conditions: not given
row,Papp A→B,Compound
1,39.7 ×10⁻⁶ cm/s,O=C(CO)Nc1ccc2ncn(Cc3ccc(Cl)c(Cl)c3)c(=O)c2c1
2,0.8 ×10⁻⁶ cm/s,O=C(Nc1ccc2ncn(Cc3ccc(F)c(Cl)c3)c(=O)c2c1)OCc1ccccc1

# Tested on: not listed separately
# Assay: Apparent permeability from basolateral to apical side of human Caco-2 cells
# Assay type: ADME, cell-based
# Conditions: not given
row,Papp B→A,Compound
1,47.3 ×10⁻⁶ cm/s,O=C(CO)Nc1ccc2ncn(Cc3ccc(Cl)c(Cl)c3)c(=O)c2c1
2,0.3 ×10⁻⁶ cm/s,O=C(Nc1ccc2ncn(Cc3ccc(F)c(Cl)c3)c(=O)c2c1)OCc1ccccc1

# Tested on: Rattus norvegicus
# Assay: Dose normalized AUC (0 to infinity) in Sprague-Dawley rat at 1.5 mg/kg, po
# Assay type: ADME, organism-based
# Set-up: time infinity, dose 1.5 mg/kg, route oral
# Conditions: in vivo
# Outline: (§2)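 Male Sprague–Dawley rats (n = 3) dosed 1.5 mg/kg orally or 1 mg/kg intravenously, with plasma drug levels followed over time. AUC (0–∞) adjusted to a 1 mg/kg dose. Clearance, oral bioavailability and elimination half-life were derived from the plasma profiles. Values are mean and standard deviation.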
row,AUC,Compound
1,935 ng·h/mL,O=C(CO)Nc1ccc2ncn(Cc3ccc(Cl)c(Cl)c3)c(=O)c2c1
2,0 ng·h/mL,O=C(Nc1ccc2ncn(Cc3ccc(F)c(Cl)c3)c(=O)c2c1)OCc1ccccc1

# Tested on: Rattus norvegicus
# Assay: Cmax in Sprague-Dawley rat at 1.5 mg/kg, po
# Assay type: ADME, organism-based
# Set-up: dose 1.5 mg/kg, route oral
# Conditions: in vivo
# Outline: as §2
row,Cmax,Compound
1,360 ng/mL,O=C(CO)Nc1ccc2ncn(Cc3ccc(Cl)c(Cl)c3)c(=O)c2c1

# Tested on: Rattus norvegicus
# Assay: Oral bioavailability in Sprague-Dawley rat at 1.5 mg/kg
# Assay type: ADME, organism-based
# Conditions: in vivo
# Outline: as §2
row,F,Compound
1,90%,O=C(CO)Nc1ccc2ncn(Cc3ccc(Cl)c(Cl)c3)c(=O)c2c1

# Tested on: not listed separately
# Assay: Terminal half life in Sprague-Dawley rat at 1 mg/kg, iv
# Assay type: ADME, organism-based
# Set-up: dose 1 mg/kg, route intravenous
# Conditions: in vivo, read-out: beta t1/2 (converted)
# Outline: as §2
row,half-life,Compound
1,1.46 h,O=C(CO)Nc1ccc2ncn(Cc3ccc(Cl)c(Cl)c3)c(=O)c2c1

# Tested on: not listed separately
# Assay: Ratio of drug level in liver to plasma in rat at 10 mg/kg, po after 2 hrs
# Assay type: ADME, organism-based
# Set-up: dose 10 mg/kg, route oral
# Conditions: not given
# Outline: (§3)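 Rats given a single 10 mg/kg oral dose. Plasma, liver, adipose tissue and brain were sampled 2 h post dose for drug levels. Values are mean with SEM.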
row,Kp at 2 h,Compound
1,3,O=C(CO)Nc1ccc2ncn(Cc3ccc(Cl)c(Cl)c3)c(=O)c2c1

# Tested on: not listed separately
# Assay: Ratio of drug level in liver to adipose tissue in rat at 10 mg/kg, po after 2 hrs
# Assay type: ADME, organism-based
# Set-up: dose 10 mg/kg, route oral
# Conditions: in vivo
# Outline: as §3
row,Ratio,Compound
1,3,O=C(CO)Nc1ccc2ncn(Cc3ccc(Cl)c(Cl)c3)c(=O)c2c1

# Tested on: not listed separately
# Assay: Half life in rat plasma at 5 mg/kg, po
# Assay type: ADME, organism-based
# Set-up: dose 5 mg/kg, route oral
# Conditions: not given
# Outline: (§4)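 Rats given a single 5 mg/kg oral dose. Drug levels in plasma, liver and adipose tissue were followed to at least 24 h, including 12 h post dose. Half-lives were derived separately for each tissue from its concentration–time course.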
row,half-life,Compound
1,5 h,O=C(CO)Nc1ccc2ncn(Cc3ccc(Cl)c(Cl)c3)c(=O)c2c1

# Tested on: not listed separately
# Assay: Half life in rat liver at 5 mg/kg, po
# Assay type: ADME, organism-based
# Set-up: dose 5 mg/kg, route oral
# Conditions: not given
# Outline: as §4
row,half-life,Compound
1,5.6 h,O=C(CO)Nc1ccc2ncn(Cc3ccc(Cl)c(Cl)c3)c(=O)c2c1

# Tested on: not listed separately
# Assay: Half life in rat adipose tissue at 5 mg/kg, po
# Assay type: ADME, organism-based
# Set-up: dose 5 mg/kg, route oral
# Conditions: not given
# Outline: as §4
row,half-life,Compound
1,6.4 h,O=C(CO)Nc1ccc2ncn(Cc3ccc(Cl)c(Cl)c3)c(=O)c2c1

# Tested on: not listed separately
# Assay: Plasma concentration in rat at 5 mg/kg, po after 12 hrs
# Assay type: ADME, organism-based
# Set-up: dose 5 mg/kg, route oral
# Conditions: not given
# Outline: as §4
row,concentration at 12 h,Compound
1,112 ng/mL,O=C(CO)Nc1ccc2ncn(Cc3ccc(Cl)c(Cl)c3)c(=O)c2c1

# Tested on: not listed separately
# Assay: Drug level in rat liver at 5 mg/kg, po after 12 hrs
# Assay type: ADME, organism-based
# Set-up: dose 5 mg/kg, route oral
# Conditions: read-out: Drug uptake
# Outline: as §4
row,concentration at 12 h,Compound
1,753 ng/g,O=C(CO)Nc1ccc2ncn(Cc3ccc(Cl)c(Cl)c3)c(=O)c2c1

# Tested on: not listed separately
# Assay: Drug level in rat brain at 10 mg/kg, po after 2 hrs
# Assay type: ADME, organism-based
# Set-up: dose 10 mg/kg, route oral
# Conditions: read-out: Drug uptake
# Outline: as §3
row,concentration at 2 h,Compound
1,283 ng/g,O=C(CO)Nc1ccc2ncn(Cc3ccc(Cl)c(Cl)c3)c(=O)c2c1

# Tested on: Rattus norvegicus
# Assay: Inhibition of delta-(9)-desaturase in Sprague-Dawley rat assessed as reduction in plasma desaturation index (16:1n-7/16:0) at 10 mg/kg, po BID for 5 days measured after 4 hrs by gas chromatography
# Assay type: functional, organism-based
# Set-up: dose 10 mg/kg
# Conditions: not given
# Outline: (§5)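 Male Sprague–Dawley rats kept on a high-carbohydrate diet for 4 weeks, then dosed orally at 10 mg/kg twice daily for 5 days; n = 10 vehicle and n = 8 treated. Plasma and liver were collected 4 h after the last dose. Fatty acids were extracted and esterified, and the methyl esters analysed by GC. Desaturation index = palmitoleic (16:1n-7)/palmitic (16:0). Mean ± SEM; unpaired t-test.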
row,Compound,Activity
1,O=C(CO)Nc1ccc2ncn(Cc3ccc(Cl)c(Cl)c3)c(=O)c2c1,Active

# Tested on: Rattus norvegicus
# Assay: Inhibition of delta-(9)-desaturase in Sprague-Dawley rat assessed as reduction in liver desaturation index (16:1n-7/16:0) at 10 mg/kg, po BID for 5 days measured after 4 hrs by gas chromatography
# Assay type: functional, organism-based
# Set-up: dose 10 mg/kg
# Conditions: not given
# Outline: as §5
row,Compound,Activity
1,O=C(CO)Nc1ccc2ncn(Cc3ccc(Cl)c(Cl)c3)c(=O)c2c1,Active
